Consider three molecules from ChEMBL document CHEMBL5653631, “A Potent and Selective ULK1 Inhibitor Suppresses Autophagy and Sensitizes Cancer Cells to Nutrient Stress” (iScience, 2018).

The target of experiment [1] is Cyclin-dependent kinase 9 (Homo sapiens) (UniProt P50750). Put plainly: Inhibition of human recombinant CDK9 at 15 nM in presence of ATP by radiometric assay relative to control.
For experiment [2], the target named is Ephrin type-A receptor 4 (Homo sapiens) (UniProt P54764). Nature of the experiment: Inhibition of human recombinant EphA4 at 15 nM related to control ULK1.
Experiment [3] addresses RAC-beta serine/threonine-protein kinase (Homo sapiens) (UniProt P31751). Put plainly: Inhibition of human recombinant AKT2 at 15 nM related to control ULK1.
For experiment [4], the target named is STE20-like serine/threonine-protein kinase (Homo sapiens) (UniProt Q9H2G2). Nature of the experiment: Inhibition of human recombinant SLK at 15 nM in presence of ATP by radiometric assay relative to control.
Experiment [5] addresses SRSF protein kinase 3 (Homo sapiens) (UniProt Q9UPE1). Put plainly: Inhibition of human recombinant MSSK1 at 15 nM related to control ULK1.
The target of experiment [6] is T1, Serine/threonine-protein kinase DCLK3 (Homo sapiens) (UniProt Q9C098).
T1 sequence (whole entry): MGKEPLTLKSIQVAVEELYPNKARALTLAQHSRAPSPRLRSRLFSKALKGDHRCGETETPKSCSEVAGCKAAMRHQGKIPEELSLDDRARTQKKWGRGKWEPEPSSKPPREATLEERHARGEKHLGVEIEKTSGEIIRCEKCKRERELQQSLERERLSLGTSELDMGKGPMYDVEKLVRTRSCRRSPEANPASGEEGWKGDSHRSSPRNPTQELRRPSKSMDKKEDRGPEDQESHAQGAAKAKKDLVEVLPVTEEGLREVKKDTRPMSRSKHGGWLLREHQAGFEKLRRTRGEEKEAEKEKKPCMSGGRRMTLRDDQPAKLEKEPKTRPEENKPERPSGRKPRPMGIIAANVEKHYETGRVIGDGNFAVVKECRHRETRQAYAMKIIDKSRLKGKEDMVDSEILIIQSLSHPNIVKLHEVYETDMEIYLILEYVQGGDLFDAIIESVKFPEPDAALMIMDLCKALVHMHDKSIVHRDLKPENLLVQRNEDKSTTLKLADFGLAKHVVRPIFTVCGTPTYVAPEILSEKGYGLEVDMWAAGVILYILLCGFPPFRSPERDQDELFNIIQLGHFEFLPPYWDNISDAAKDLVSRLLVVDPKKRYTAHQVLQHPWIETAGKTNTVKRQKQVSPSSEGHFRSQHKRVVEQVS
Nature of the experiment: Inhibition of human recombinant DCAMKL3 at 40 nM related to control ULK1.

Experiment [7] concerns the target Macrophage-stimulating protein receptor (Homo sapiens) (UniProt Q04912). Put plainly: Inhibition of human recombinant RON at 40 nM in presence of ATP by radiometric assay relative to control.
In experiment [8] the target is Bone morphogenetic protein receptor type-1B (Homo sapiens) (UniProt O00238). Put plainly: Inhibition of human recombinant BMPR1B at 40 nM related to control ULK1. A digest of the protocol:
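Radiometric activity assays in a panel of 327 human recombinant kinases, each run in duplicate at one inhibitor concentration. Activity remaining is expressed as percent of vehicle control, and percent inhibition is calculated as 100% minus percent activity remaining.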

The target of experiment [9] is Macrophage colony-stimulating factor 1 receptor (Homo sapiens) (UniProt P07333). Nature of the experiment: Inhibition of human recombinant FMS at 40 nM related to control ULK1.
The target of experiment [10] is T2, Mitogen-activated protein kinase kinase kinase kinase 2 (Homo sapiens) (UniProt Q12851).
T2 sequence (whole entry): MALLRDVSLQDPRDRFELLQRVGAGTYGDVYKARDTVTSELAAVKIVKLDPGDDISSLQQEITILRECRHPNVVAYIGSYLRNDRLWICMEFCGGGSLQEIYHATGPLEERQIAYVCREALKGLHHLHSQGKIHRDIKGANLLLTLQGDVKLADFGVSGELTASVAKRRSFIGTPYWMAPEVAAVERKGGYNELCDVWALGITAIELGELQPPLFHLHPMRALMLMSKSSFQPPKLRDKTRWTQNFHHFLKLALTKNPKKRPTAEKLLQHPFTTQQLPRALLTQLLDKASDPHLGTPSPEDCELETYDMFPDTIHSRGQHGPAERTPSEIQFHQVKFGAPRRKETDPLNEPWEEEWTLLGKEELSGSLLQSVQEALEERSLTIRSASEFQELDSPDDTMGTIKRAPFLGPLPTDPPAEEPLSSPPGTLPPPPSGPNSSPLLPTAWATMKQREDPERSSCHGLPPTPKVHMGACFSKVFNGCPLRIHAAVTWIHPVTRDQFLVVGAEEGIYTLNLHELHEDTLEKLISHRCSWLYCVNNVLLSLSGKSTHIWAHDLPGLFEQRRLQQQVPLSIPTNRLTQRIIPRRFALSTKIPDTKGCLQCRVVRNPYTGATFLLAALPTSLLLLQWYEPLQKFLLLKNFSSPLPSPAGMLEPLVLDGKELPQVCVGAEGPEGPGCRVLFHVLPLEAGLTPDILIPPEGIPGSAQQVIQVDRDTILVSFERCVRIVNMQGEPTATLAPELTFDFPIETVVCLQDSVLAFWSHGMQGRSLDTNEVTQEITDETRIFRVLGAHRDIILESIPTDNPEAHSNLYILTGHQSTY
Put plainly: Inhibition of human recombinant GCK at 40 nM related to control ULK1.

Experiment [11] concerns the target Serine/threonine-protein kinase PAK 4 (Homo sapiens) (UniProt O96013). Nature of the experiment: Inhibition of human recombinant PAK4 at 500 nM related to control ULK1.
The target of experiment [12] is Serine/threonine-protein kinase 10 (Homo sapiens) (UniProt O94804). Nature of the experiment: Inhibition of human recombinant LOK at 500 nM in presence of ATP by radiometric assay relative to control.
Serine/threonine-protein kinase 10 (Homo sapiens), sequence (O94804 whole entry, looked up): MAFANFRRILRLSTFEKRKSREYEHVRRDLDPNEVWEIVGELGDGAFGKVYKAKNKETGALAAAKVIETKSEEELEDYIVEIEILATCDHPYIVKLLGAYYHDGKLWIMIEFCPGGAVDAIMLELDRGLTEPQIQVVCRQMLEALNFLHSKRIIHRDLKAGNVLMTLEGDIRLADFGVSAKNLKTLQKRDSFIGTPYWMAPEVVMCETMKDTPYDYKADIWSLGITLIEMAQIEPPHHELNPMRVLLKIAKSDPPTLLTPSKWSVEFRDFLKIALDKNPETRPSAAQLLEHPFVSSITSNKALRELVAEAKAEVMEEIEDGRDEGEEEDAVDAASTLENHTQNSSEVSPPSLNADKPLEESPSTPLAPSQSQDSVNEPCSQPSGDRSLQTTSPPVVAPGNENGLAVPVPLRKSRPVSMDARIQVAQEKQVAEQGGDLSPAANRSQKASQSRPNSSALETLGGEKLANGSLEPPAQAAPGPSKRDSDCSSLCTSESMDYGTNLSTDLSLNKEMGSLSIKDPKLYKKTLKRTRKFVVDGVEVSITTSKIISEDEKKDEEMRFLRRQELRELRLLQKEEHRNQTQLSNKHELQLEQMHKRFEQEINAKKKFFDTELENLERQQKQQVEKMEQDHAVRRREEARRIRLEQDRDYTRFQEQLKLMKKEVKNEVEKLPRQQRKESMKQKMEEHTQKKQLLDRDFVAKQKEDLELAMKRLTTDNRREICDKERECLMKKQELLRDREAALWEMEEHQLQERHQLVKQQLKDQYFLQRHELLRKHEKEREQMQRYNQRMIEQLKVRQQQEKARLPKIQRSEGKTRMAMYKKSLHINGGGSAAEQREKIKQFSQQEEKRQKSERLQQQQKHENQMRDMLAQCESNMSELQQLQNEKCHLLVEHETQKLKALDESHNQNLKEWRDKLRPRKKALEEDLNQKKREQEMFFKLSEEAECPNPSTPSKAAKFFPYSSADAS
For experiment [13], the target named is MAP kinase-activated protein kinase 3 (Homo sapiens) (UniProt Q16644). Put plainly: Inhibition of human recombinant MAPKAPK3 at 500 nM in presence of ATP by radiometric assay relative to control.
In experiment [14] the target is Ribosomal protein S6 kinase alpha-6 (Homo sapiens) (UniProt Q9UK32). Nature of the experiment: Inhibition of human recombinant RSK4 at 500 nM in presence of ATP by radiometric assay relative to control.
Ribosomal protein S6 kinase alpha-6 (Homo sapiens), sequence (Q9UK32 whole entry): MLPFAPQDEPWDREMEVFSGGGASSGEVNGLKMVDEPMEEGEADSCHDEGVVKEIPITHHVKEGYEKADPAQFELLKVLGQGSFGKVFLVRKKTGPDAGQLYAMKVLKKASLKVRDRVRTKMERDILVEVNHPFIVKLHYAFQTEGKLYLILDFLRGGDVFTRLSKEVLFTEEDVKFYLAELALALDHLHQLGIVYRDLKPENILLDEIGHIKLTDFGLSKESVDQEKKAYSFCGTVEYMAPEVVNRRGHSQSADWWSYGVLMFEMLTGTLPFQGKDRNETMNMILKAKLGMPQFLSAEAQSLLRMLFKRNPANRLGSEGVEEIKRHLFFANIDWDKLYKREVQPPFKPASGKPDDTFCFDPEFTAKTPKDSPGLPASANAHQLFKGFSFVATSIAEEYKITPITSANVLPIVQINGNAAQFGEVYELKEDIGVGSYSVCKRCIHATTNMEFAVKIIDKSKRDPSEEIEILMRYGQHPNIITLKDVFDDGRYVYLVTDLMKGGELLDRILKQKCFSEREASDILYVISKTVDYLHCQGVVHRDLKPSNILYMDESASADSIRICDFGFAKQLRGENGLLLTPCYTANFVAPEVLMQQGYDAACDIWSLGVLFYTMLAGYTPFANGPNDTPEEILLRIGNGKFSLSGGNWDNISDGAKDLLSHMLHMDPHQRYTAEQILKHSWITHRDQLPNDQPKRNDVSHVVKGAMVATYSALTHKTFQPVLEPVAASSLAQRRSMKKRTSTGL
The target of experiment [15] is eIF-2-alpha kinase GCN2 (Homo sapiens) (UniProt Q9P2K8). Nature of the experiment: Inhibition of human recombinant GCN2 at 500 nM related to control ULK1.
eIF-2-alpha kinase GCN2 (Homo sapiens), sequence (Q9P2K8 whole entry): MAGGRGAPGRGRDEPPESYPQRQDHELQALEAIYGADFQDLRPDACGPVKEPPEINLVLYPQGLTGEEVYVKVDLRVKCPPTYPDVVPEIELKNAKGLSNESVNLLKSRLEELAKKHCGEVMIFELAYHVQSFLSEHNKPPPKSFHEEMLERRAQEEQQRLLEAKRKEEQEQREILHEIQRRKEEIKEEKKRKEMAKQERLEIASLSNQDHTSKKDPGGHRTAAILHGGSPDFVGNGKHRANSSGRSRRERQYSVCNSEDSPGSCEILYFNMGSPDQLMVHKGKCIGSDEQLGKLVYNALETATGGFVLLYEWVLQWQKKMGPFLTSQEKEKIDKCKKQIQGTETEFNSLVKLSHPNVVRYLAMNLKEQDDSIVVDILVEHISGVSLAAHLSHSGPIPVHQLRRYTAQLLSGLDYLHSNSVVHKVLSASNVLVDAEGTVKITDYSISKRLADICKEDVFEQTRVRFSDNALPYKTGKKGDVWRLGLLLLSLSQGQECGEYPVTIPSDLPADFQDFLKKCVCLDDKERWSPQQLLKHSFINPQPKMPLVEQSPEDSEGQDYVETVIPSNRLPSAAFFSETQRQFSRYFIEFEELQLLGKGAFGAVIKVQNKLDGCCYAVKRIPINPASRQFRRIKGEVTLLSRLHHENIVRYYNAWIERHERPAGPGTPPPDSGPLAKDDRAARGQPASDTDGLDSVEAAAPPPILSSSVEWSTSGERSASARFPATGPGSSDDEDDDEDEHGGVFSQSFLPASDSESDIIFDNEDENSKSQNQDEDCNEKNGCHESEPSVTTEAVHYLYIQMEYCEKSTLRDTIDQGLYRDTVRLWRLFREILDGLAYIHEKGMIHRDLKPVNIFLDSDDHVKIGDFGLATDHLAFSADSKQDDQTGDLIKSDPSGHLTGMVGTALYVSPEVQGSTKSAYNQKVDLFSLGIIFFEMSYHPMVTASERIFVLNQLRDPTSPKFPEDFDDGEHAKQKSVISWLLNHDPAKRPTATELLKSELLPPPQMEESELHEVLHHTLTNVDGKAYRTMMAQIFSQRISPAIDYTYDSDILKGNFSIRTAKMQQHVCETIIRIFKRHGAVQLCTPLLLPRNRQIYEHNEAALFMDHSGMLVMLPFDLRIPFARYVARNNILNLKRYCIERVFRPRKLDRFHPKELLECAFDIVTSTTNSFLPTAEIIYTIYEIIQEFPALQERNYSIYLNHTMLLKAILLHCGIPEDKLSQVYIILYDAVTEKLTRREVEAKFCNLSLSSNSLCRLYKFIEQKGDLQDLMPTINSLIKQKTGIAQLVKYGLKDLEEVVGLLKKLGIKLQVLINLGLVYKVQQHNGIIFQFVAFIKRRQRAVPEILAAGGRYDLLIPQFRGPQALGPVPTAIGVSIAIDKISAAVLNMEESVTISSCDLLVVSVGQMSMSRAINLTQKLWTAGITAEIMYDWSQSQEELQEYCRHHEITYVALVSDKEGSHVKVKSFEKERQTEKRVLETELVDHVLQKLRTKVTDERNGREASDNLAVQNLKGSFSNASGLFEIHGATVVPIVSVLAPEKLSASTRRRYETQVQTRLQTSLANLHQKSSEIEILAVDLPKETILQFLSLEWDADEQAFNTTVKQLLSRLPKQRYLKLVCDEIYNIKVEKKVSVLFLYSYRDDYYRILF
The target of experiment [16] is Mitogen-activated protein kinase kinase kinase kinase 4 (Homo sapiens) (UniProt O95819). Put plainly: Inhibition of human recombinant HGK at 500 nM in presence of ATP by radiometric assay relative to control.

Serine/threonine-protein kinase PAK 4 (Homo sapiens), sequence (O96013 whole entry, looked up): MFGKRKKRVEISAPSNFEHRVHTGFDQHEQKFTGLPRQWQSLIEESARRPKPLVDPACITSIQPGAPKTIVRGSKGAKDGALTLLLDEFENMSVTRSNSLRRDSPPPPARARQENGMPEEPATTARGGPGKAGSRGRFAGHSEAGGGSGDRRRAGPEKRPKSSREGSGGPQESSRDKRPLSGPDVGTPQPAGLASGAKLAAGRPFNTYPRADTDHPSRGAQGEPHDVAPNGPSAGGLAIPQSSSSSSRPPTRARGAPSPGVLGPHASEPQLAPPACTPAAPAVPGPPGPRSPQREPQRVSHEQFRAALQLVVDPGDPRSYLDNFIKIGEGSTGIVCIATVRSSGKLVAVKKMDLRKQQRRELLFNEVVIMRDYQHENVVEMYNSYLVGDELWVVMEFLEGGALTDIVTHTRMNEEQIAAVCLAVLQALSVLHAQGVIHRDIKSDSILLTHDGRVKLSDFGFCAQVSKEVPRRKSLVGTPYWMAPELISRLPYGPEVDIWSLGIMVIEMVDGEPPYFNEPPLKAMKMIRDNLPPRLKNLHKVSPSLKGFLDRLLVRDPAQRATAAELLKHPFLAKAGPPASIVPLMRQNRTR
Bone morphogenetic protein receptor type-1B (Homo sapiens), sequence (O00238 whole entry): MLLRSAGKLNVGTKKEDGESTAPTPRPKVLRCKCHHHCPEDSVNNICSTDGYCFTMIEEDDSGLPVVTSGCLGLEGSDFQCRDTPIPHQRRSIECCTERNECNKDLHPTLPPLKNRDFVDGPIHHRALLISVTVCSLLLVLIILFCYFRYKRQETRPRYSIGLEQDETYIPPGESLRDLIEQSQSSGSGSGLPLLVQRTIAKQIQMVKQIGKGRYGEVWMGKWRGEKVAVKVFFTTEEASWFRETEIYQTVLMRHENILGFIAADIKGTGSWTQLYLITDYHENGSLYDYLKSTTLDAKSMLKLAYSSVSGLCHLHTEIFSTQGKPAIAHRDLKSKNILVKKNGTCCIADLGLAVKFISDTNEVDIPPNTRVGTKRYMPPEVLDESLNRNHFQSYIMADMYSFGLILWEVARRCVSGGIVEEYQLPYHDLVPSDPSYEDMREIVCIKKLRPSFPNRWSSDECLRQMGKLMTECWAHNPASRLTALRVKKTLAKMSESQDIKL
Cyclin-dependent kinase 9 (Homo sapiens), sequence (P50750 whole entry): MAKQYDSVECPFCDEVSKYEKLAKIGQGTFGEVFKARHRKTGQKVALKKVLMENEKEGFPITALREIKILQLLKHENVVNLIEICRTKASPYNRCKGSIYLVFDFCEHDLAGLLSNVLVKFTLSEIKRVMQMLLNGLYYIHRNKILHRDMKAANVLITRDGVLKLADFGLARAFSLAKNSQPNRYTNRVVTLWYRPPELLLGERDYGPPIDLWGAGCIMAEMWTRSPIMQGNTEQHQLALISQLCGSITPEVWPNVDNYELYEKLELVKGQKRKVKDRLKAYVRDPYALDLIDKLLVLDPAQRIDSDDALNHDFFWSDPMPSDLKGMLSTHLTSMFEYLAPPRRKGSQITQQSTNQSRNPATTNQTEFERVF

In the case of `CC(C)[C@H](NC(=O)c1cc(-c2cnn3cc(-c4ccc(OCCN5CCCCC5)cc4)cnc23)cs1)C(F)(F)F`, the inhibition in experiment [1] is 0%; in [4], 22%. The fold change (FC) in experiment [2], in experiment [3] and in experiment [5] was 0 throughout.
In the case of `O=C(N[C@@H](C1CC1)C(F)(F)F)c1cc(-c2cnn3cc(-c4ccc(F)cc4)cnc23)cs1`, the fold change (FC) was 0.03 in [6], 0 in [8], 0.01 in experiment [9] and 0 in [10]. The inhibition in experiment [7] is 0%.
For `CNC(=O)c1ccccc1Oc1nc(Nc2cc(OC)c(OC)c(OC)c2)ncc1Br`, the fold change (FC) is 0.55 in experiment [11] and 0.03 in experiment [15]. The inhibition in experiment [12] stood at 0%; in experiment [13], 0%; in experiment [14] it was 33%; in experiment [16], 0%.
